What was measured:
[1] = type: physicochemical; details: extract heated at 300 °C for 2 h; for EF of the OH-PCB metabolite after racemization: 15 min incubation, donor H5
Summary of the method: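 Representative hexane extracts were placed in amber ampules and heated at 300 °C. One came from a pooled-HLM incubation; the other from a 50 μM PCB 91 incubation with donor H5 microsomes. Both were re-run by enantioselective GC-μECD, ChiralDex B-DM or G-TA column according to analyte. EF = E1/(E1+E2), drop valley method.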

human liver microsomes [2] = type: in vitro ADME; details: for Difference in rate of metabolite formation, donor H1 vs. donor H5: individual donor HLM preparations
Summary of the method: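 Pooled HLMs (50 donors, mixed gender) or female single-donor HLMs (H1–H5, age 20–58) were used. Buffer was 0.1 M phosphate pH 7.4 with 3 mM MgCl2. Pre-incubated 5 min at 37 °C, then started with substrate in DMSO (≤0.5% of volume), in triplicate. Stopped with ice-cold 0.5 M NaOH and heated 110 °C for 10 min. Extracts were methylated and run on GC-μECD against PCB 204 using relative response factors. Rates adjusted per nmol P450 or per mg protein.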

human liver microsomes [3] = assay: Atropselective; type: in vitro ADME; details: for EF of the OH-PCB metabolite before racemization: representative extract, 15 min incubation, 50 μM PCB 91, HLMs from donor H5
Summary of the method: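 Racemic PCB 91 at 50 μM was incubated 15 min at 37 °C with 0.1 mg/mL microsomes and 1 mM NADPH, in triplicate. Depletion runs used 5 or 50 μM, 120 min, 0.5 mg/mL protein and 0.5 mM NADPH. Metabolites were methylated with diazomethane. GC-μECD used a ChiralDex B-DM column (135 °C) for PCB 91, 5-91 and 4-91, and a G-TA column (140 °C) for 3-100. EF = E1/(E1+E2) by drop valley; mean ± SD.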

recombinant rat CYP2B1 = details: E2-PCB 91 enriched; cited from earlier work
rat liver microsomes = details: E2-PCB 91 enriched; cited from earlier work

| Compound | EF of the OH-PCB metabolite after racemization [1] | Difference in rate of metabolite formation, donor H1 vs. donor H5 (human liver microsomes [2]) [fold] | EF of the OH-PCB metabolite before racemization (human liver microsomes [3]) | EF of PCB 91 in incubations with recombinant rat CYP2B1 (recombinant rat CYP2B1) | EF of PCB 91 after racemization ([1]; 2 h incubation, 5 μM PCB 91, pHLMs) | PCB 91 added to the incubation converted to OH-PCB metabolites (human liver microsomes [2]; 50 μM PCB 91, 0.1 mg/mL HLMs, 1 mM NADPH, 5 or 15 min, 37 °C) [%] | EF of PCB 91 in incubations with rat liver microsomes (rat liver microsomes) | EF of PCB 91, all other incubations (human liver microsomes [3]; high concentrations of racemic PCB 91) |
| --- | --- | --- | --- | --- | --- | --- | --- | --- |
| Oc1cc(Cl)c(-c2ccc(Cl)cc2Cl)c(Cl)c1Cl [4-91, 2,2′,3,4′,6-pentachlorobiphenyl-4-ol] | 0.51 | 5.4 | 0.85 |  |  |  |  |  |
| Oc1c(Cl)cc(Cl)c(-c2ccc(Cl)cc2Cl)c1Cl [3-100, 2,2′,4,4′,6-pentachlorobiphenyl-3-ol] | 0.46 | 2.6 | 0.87 |  |  |  |  |  |
| Oc1cc(Cl)c(Cl)c(-c2ccc(Cl)cc2Cl)c1Cl [5-91, 2,2′,3,4′,6-pentachlorobiphenyl-5-ol] | 0.49 | 19 | 0.43 |  |  |  |  |  |
| Clc1ccc(-c2c(Cl)ccc(Cl)c2Cl)c(Cl)c1 [PCB 91, 2,2′,3,4′,6-pentachlorobiphenyl] |  |  |  | 0.45 | 0.50 | ≤ 2 | 0.43 | near racemic |

— PMC5966832 (Environmental science & technology, 2018)
